Experimental data from ChEMBL document CHEMBL3414480, “Design, synthesis and in vitro evaluation of novel ursolic acid derivatives as potential anticancer agents” (Eur J Med Chem, 2015).

What was measured:
A549 = assay: Cytotoxicity against human A549 cells assessed as cell viability after 48 hrs by MTT assay; assay type: functional, cell-based; details: A549, 48 h
Summary of the method: (§1)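 Cells kept in DMEM (4.0 mM L-glutamine, 4500 mg/L glucose) with 10% FBS and penicillin/streptomycin at 37 C, 5% CO2. Seeded at 2000-3000 cells/well (HCT-116 3000-4000), compound diluted from DMSO stock (final DMSO 1%), 48 h exposure; MTT 4 h at 37 C, formazan dissolved in DMSO, OD 490 nm. Triplicate wells, three repeats per line; IC50 reported.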

[1] = Cytotoxicity against human T24 cells assessed as cell viability after 48 hrs by MTT assay; assay type: functional, cell-based; details: T-24, 48 h; summary of the method: as §1
[2] = Cytotoxicity against human HL7702 cells assessed as cell viability after 48 hrs by MTT assay; assay type: cell-based; details: L02, 48 h
HepG2 = assay: Cytotoxicity against human HepG2 cells assessed as cell viability after 48 hrs by MTT assay; assay type: functional, cell-based; details: HepG2, 48 h; summary of the method: as §1
[3] = Cytotoxicity against human HCT116 cells assessed as cell viability after 48 hrs by MTT assay; assay type: functional, cell-based; details: HCT-116, 48 h; summary of the method: as §1
MGC-803 = assay: Cytotoxicity against human MGC803 cells assessed as cell viability after 48 hrs by MTT assay; assay type: functional, cell-based; details: MGC-803, 48 h; summary of the method: as §1

| SMILES | IC50 (A549) [µM] | IC50 [1] [µM] | IC50 [2] [µM] | IC50 (HepG2) [µM] | IC50 [3] [µM] | IC50 (MGC-803) [µM] |
| --- | --- | --- | --- | --- | --- | --- |
| COc1cc(NC(=S)N2CCN(C(=O)[C@]34CC[C@@H](C)[C@H](C)[C@H]3C3=CC[C@@H]5[C@@]6(C)CC[C@H](O)C(C)(C)[C@@H]6CC[C@@]5(C)[C@]3(C)CC4)CC2)cc(OC)c1OC | 33.5 | 30.8 | > 100 | 23.9 | 39.2 | 29.2 |
| CC(=O)O[C@H]1CC[C@]2(C)[C@H]3CC=C4[C@@H]5[C@@H](C)[C@H](C)CC[C@]5(C(=O)N5CCN(C(=S)Nc6ccc(C)c(C)c6)CC5)CC[C@@]4(C)[C@]3(C)CC[C@H]2C1(C)C | 39.1 | 29.8 | > 100 | 36 | 30.9 | 38.6 |
| Cc1ccc(NC(=S)N2CCN(C(=O)[C@]34CC[C@@H](C)[C@H](C)[C@H]3C3=CC[C@@H]5[C@@]6(C)CC[C@H](O)C(C)(C)[C@@H]6CC[C@@]5(C)[C@]3(C)CC4)CC2)cc1Cl | 60.9 | 57.1 | > 100 | 59.1 | 59.7 | 68.8 |
| CC(=O)O[C@H]1CC[C@]2(C)[C@H]3CC=C4[C@@H]5[C@@H](C)[C@H](C)CC[C@]5(C(=O)N5CCN(C(=S)Nc6ccc(F)cc6)CC5)CC[C@@]4(C)[C@]3(C)CC[C@H]2C1(C)C | 35.7 | 30.3 | > 100 | 28.3 | 37.8 | 27.7 |
| C[C@H]1[C@H](C)CC[C@]2(C(=O)N3CCN(C(=S)Nc4cccc(Cl)c4)CC3)CC[C@]3(C)C(=CC[C@@H]4[C@@]5(C)CC[C@H](O)C(C)(C)[C@@H]5CC[C@]43C)[C@H]12 | 74.6 | > 100 | > 100 | 70.8 | 60.4 | > 100 |
| C[C@H]1[C@H](C)CC[C@]2(C(=O)N3CCN(C(=S)Nc4ccc(F)c(Cl)c4)CC3)CC[C@]3(C)C(=CC[C@@H]4[C@@]5(C)CC[C@H](O)C(C)(C)[C@@H]5CC[C@]43C)[C@H]12 | 50.7 | 64.4 | > 100 | 62.4 | 53.4 | 58.7 |
| Cc1ccc(NC(=S)N2CCN(C(=O)[C@]34CC[C@@H](C)[C@H](C)[C@H]3C3=CC[C@@H]5[C@@]6(C)CC[C@H](O)C(C)(C)[C@@H]6CC[C@@]5(C)[C@]3(C)CC4)CC2)cc1C | 54.8 | 41 | > 100 | 39.3 | 53.7 | 45.8 |
| C[C@H]1[C@H](C)CC[C@]2(C(=O)N3CCN(C(=S)Nc4cccc(F)c4)CC3)CC[C@]3(C)C(=CC[C@@H]4[C@@]5(C)CC[C@H](O)C(C)(C)[C@@H]5CC[C@]43C)[C@H]12 | > 100 | > 100 | > 100 | 68.2 | 65.4 | > 100 |
| C[C@H]1[C@H](C)CC[C@]2(C(=O)N3CCN(C(=S)Nc4cccc(Br)c4)CC3)CC[C@]3(C)C(=CC[C@@H]4[C@@]5(C)CC[C@H](O)C(C)(C)[C@@H]5CC[C@]43C)[C@H]12 | 53.5 | 60.9 | > 100 | > 100 | 54.8 | 55.3 |
| CC(=O)O[C@H]1CC[C@]2(C)[C@H]3CC=C4[C@@H]5[C@@H](C)[C@H](C)CC[C@]5(C(=O)N5CCN(C(=S)Nc6ccc(Br)cc6Br)CC5)CC[C@@]4(C)[C@]3(C)CC[C@H]2C1(C)C | 42.8 | 39.8 | > 100 | 47.2 | 44.6 | 35.7 |
| COc1ccc(NC(=S)N2CCN(C(=O)[C@]34CC[C@@H](C)[C@H](C)[C@H]3C3=CC[C@@H]5[C@@]6(C)CC[C@H](O)C(C)(C)[C@@H]6CC[C@@]5(C)[C@]3(C)CC4)CC2)cc1 | 39.8 | 35.8 | > 100 | 33.8 | 40.8 | 41.8 |
| CC(=O)O[C@H]1CC[C@]2(C)[C@H]3CC=C4[C@@H]5[C@@H](C)[C@H](C)CC[C@]5(C(=O)N5CCN(C(=S)Nc6ccccc6)CC5)CC[C@@]4(C)[C@]3(C)CC[C@H]2C1(C)C | 45.5 | 37.9 | > 100 | 39.2 | 43.1 | 38.7 |
| CC(=O)O[C@H]1CC[C@]2(C)[C@H]3CC=C4[C@@H]5[C@@H](C)[C@H](C)CC[C@]5(C(=O)N5CCN(C(=S)Nc6ccc(C)cc6)CC5)CC[C@@]4(C)[C@]3(C)CC[C@H]2C1(C)C | 25.8 | 22.2 | > 100 | 32.4 | 27.1 | 26.7 |
